Laboratory results taken from ChEMBL document CHEMBL3875213, “Quinolines: Microwave-assisted synthesis and their antifungal, anticancer and radical scavenger properties” (Bioorg Med Chem, 2017).
Converted amounts (≈) assume the structure as drawn. The source made the active and inactive calls. No cut-off for these calls is given here.

Assays:
[1] = Antiproliferative activity against human NCI-H226 cells harboring TP53 mutant after 24 hrs by MTT assay; assay type: functional, cell-based; conditions: NCI-H226, 24 h
Outline: (§1)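 Cells grown in medium with 10% foetal bovine serum and 1% L-glutamine at 37 °C, 5% CO2, seeded at 1 x 10^5 cells/well. Exposed to compound at 1.0-1,000 µg/mL for 24 h. MTT added, absorbance read at 540 nm 3 h later. IC50 obtained by non-linear regression of viability data.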

[2] = Selectivity index, ratio of IC50 for human CCD-19Lu cells to IC50 for human TOV21G cells; assay type: functional
Outline: (§2)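 Selectivity index equals IC50 in non-tumour CCD 19-Lu lung fibroblasts divided by IC50 in the tumour line. Both IC50s come from the 24 h MTT assay (read at 540 nm) over 1.0-1,000 µg/mL.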

Candida albicans [3] = experiment: Antifungal activity against Candida albicans ATCC 10231 incubated for 48 hrs under dark condition by broth microdilution assay; assay type: functional; conditions: ATCC 10231, 48 h
Outline: (§3)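 Broth microdilution per CLSI M27-A3 in RPMI-1640. Inocula adjusted to 1-5 x 10^3 CFU/mL. Stocks in DMSO (≤1%), final 3.9-250.0 µg/mL. Incubated 48 h at 30 °C in a moist, dark chamber, read at OD 405. % inhibition computed from growth and sterility control wells, run in triplicate. MIC80/MIC50 taken from four-parameter logistic concentration-response curves; amphotericin B as positive control.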

Candida albicans [4] = experiment: Growth inhibition of Candida albicans ATCC 10231 at 7.81 ug/ml incubated for 48 hrs under dark condition by broth microdilution assay relative to amphotericin B; assay type: functional; conditions: ATCC 10231, 48 h, read-out: GI
Outline: (§4)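 Yeast broth microdilution (CLSI M27-A3), RPMI-1640, inoculum 1-5 x 10^3 CFU/mL, DMSO ≤1%, 48 h at 30 °C in a moist, dark chamber. […]. Triplicate; amphotericin B as positive control.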

Candida albicans [5] = experiment: Growth inhibition of Candida albicans ATCC 10231 at 62.5 ug/ml incubated for 48 hrs under dark condition by broth microdilution assay relative to amphotericin B; assay type: functional; conditions: ATCC 10231, 48 h, read-out: GI; outline: as §4
Candida albicans [6] = experiment: Growth inhibition of Candida albicans ATCC 10231 at 250 ug/ml incubated for 48 hrs under dark condition by broth microdilution assay relative to amphotericin B; assay type: functional; conditions: ATCC 10231, 48 h, read-out: GI; outline: as §4
[7] = Antiproliferative activity against human TOV21G harboring wild type TP53 cells after 24 hrs by MTT assay; assay type: functional, cell-based; outline: as §1
Candida albicans [8] = experiment: Growth inhibition of Candida albicans ATCC 10231 at 15.62 ug/ml incubated for 48 hrs under dark condition by broth microdilution assay relative to amphotericin B; assay type: functional; conditions: ATCC 10231, 48 h, read-out: GI; outline: as §4
[9] = Antioxidant activity assessed as DPPH radical scavenging activity at 160 uM incubated for 30 mins under dark condition; assay type: functional
Outline: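 Compound at 160 µM incubated with 100 µM DPPH in ethanolic medium, stirred in the dark for 30 min, read at 517 nm. Resveratrol as positive control. Three independent experiments, each in triplicate.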

[10] = Antifungal activity against Cryptococcus neoformans ATCC 32264 incubated for 48 hrs under dark condition by broth microdilution assay; assay type: functional; outline: as §3
[11] = Antiproliferative activity against human Hep2C cells after 24 hrs by MTT assay; assay type: functional, cell-based; outline: as §1
[12] = Antioxidant activity assessed as DPPH radical scavenging activity incubated for 30 mins under dark condition; assay type: functional
Outline: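 DPPH (100 µM) in ethanolic medium, stirred 30 min in the dark, absorbance at 517 nm. Compound varied from 0 to 160 µg/mL to find the concentration scavenging 50% of radicals. Three independent experiments, each in triplicate.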

Candida albicans [13] = experiment: Growth inhibition of Candida albicans ATCC 10231 at 31.25 ug/ml incubated for 48 hrs under dark condition by broth microdilution assay relative to amphotericin B; assay type: functional; conditions: ATCC 10231, 48 h, read-out: GI; outline: as §4
[14] = Antioxidant activity assessed as fluorescent light-induced superoxide anion scavenging activity incubated for 10 mins by nitroblue tetrazolium dye based assay; assay type: functional
Outline: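 Riboflavin/light superoxide system: 50 mM phosphate pH 7.8, 13 mM L-methionine, 75 µM NBT, 100 µM EDTA, 2 µM riboflavin, compound 0-200 µg/mL. Fluorescent light for 10 min at 25 °C, dark controls, scavenging measured at 575 nm. Resveratrol as reference.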

[15] = Selectivity index, ratio of IC50 for human CCD-19Lu cells to IC50 for human Hep2C cells; assay type: functional; outline: as §2
NCI-H226 = experiment: Selectivity index, ratio of IC50 for human CCD-19Lu cells to IC50 for human NCI-H226 cells; assay type: functional; outline: as §2
[16] = Antiproliferative activity against human CCD-19Lu cells after 24 hrs by MTT assay; assay type: cell-based; outline: as §1
Candida albicans [17] = experiment: Growth inhibition of Candida albicans ATCC 10231 at 125 ug/ml incubated for 48 hrs under dark condition by broth microdilution assay relative to amphotericin B; assay type: functional; conditions: ATCC 10231, 48 h, read-out: GI; outline: as §4
Candida albicans [18] = experiment: Growth inhibition of Candida albicans ATCC 10231 at 3.9 ug/ml incubated for 48 hrs under dark condition by broth microdilution assay relative to amphotericin B; assay type: functional; conditions: ATCC 10231, 48 h, read-out: GI; outline: as §4
[19] = Antioxidant activity assessed as fluorescent light-induced superoxide anion scavenging activity at 160 uM incubated for 10 mins by nitroblue tetrazolium dye based assay; assay type: functional
Outline: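 Superoxide generated photochemically in 50 mM phosphate buffer pH 7.8 with 13 mM L-methionine, 75 µM nitroblue tetrazolium, 100 µM EDTA and 2 µM riboflavin. Compound at 160 µM. 10 min at 25 °C under fluorescent light; dark controls. Read at 575 nm. Resveratrol as positive control; three independent experiments in triplicate.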

[20] = Potency index, ratio of resveratrol SC50 to compound SC50 for fluorescent light-induced superoxide anion scavenging activity
[21] = Ratio of antifungal activity against Candida albicans ATCC 10231 to antifungal activity against Cryptococcus neoformans ATCC 32264; assay type: functional

Row | SMILES | MIC50 (Candida albicans [3]) [µg/mL] | MIC80 (Candida albicans [3]) [µg/mL] | MIC50 [10] [µg/mL] | MIC80 [10] [µg/mL] | IC50 [1] [µM] | Ratio IC50 [2] | inhibition of growth at 7.81 µg/mL (Candida albicans [4]) [%] | inhibition of growth at 62.5 µg/mL (Candida albicans [5]) [%] | inhibition of growth at 250 µg/mL (Candida albicans [6]) [%] | IC50 [7] [µM] | inhibition of growth at 15.62 µg/mL (Candida albicans [8]) [%] | Activity [9] [%] | IC50 [11] [µM] | SC50 [12] [µM] | inhibition of growth at 31.25 µg/mL (Candida albicans [13]) [%] | SC50 [14] [µM] | Ratio IC50 (NCI-H226) | IC50 [16] [µM] | inhibition of growth at 125 µg/mL (Candida albicans [17]) [%] | inhibition of growth at 3.9 µg/mL (Candida albicans [18]) [%] | also measured
1 | Brc1ccc2nc(-c3ccco3)cc(-c3ccccc3)c2c1 | 62.5 (≈ 178 µM) | 125 (≈ 357 µM) | 62.5 (≈ 178 µM) | 250 (≈ 714 µM) | 30 | 0 | 4.37 | 21.5 | 83.3 | 877 | 8.68 | 45 to 55 | 102 | 82.7 | 13.1 | > 250 | 21 | 631 | 43.2 | 1.75 | Activity [10]: Dose-dependent effect; Ratio IC50 [15]: 6
2 | COc1ccc2nc(-c3ccccc3)cc(-c3ccccc3)c2c1 | 250 (≈ 803 µM) | > 250 | 250 (≈ 803 µM) | 250 (≈ 803 µM) | 57 | 8 | 0 | 12.2 | 57.2 | 110 | 4 | 45 to 55 | 496 | 168 | 8.43 | > 250 | 16 | 925 | 20.9 | 0 | Ratio IC50 [15]: 1
3 | COc1cc(-c2cc(-c3ccccc3)c3cc(Br)ccc3n2)cc(OC)c1OC | 125 (≈ 278 µM) | 250 (≈ 555 µM) | 62.5 (≈ 139 µM) | 250 (≈ 555 µM) | 61 | 0 | 2.99 | 20.8 | 82.7 | 493 | 7.32 | – | – | 428 | 12.9 | > 250 | 1 | 104 | 52.9 | 0 | –
4 | Oc1cccc(-c2cc(-c3ccccc3)c3cc(Br)ccc3n2)c1 | > 250 | > 250 | > 250 | > 250 | – | – | 3.15 | 11.2 | 40.9 | – | 4.08 | – | – | > 250 | 7.61 | 121 | – | – | 20.2 | – | Ratio [20]: 2; Activity [19]: Active

Continued, in another order:

Row | MIC50 (Candida albicans [3]) [µg/mL] | MIC80 (Candida albicans [3]) [µg/mL] | MIC50 [10] [µg/mL] | MIC80 [10] [µg/mL] | SMILES | IC50 [1] [µM] | Ratio IC50 [2] | inhibition of growth at 7.81 µg/mL (Candida albicans [4]) [%] | inhibition of growth at 62.5 µg/mL (Candida albicans [5]) [%] | inhibition of growth at 250 µg/mL (Candida albicans [6]) [%] | IC50 [7] [µM] | inhibition of growth at 15.62 µg/mL (Candida albicans [8]) [%] | Activity [9] [%] | IC50 [11] [µM] | SC50 [12] [µM] | inhibition of growth at 31.25 µg/mL (Candida albicans [13]) [%] | SC50 [14] [µM] | Ratio IC50 (NCI-H226) | IC50 [16] [µM] | inhibition of growth at 125 µg/mL (Candida albicans [17]) [%] | inhibition of growth at 3.9 µg/mL (Candida albicans [18]) [%] | also measured
5 | > 250 | > 250 | 15.6 (≈ 41.2 µM) | > 250 | Fc1ccc(-c2cc(-c3ccccc3)c3cc(Br)ccc3n2)cc1 | – | – | 1.37 | 4.13 | 17.2 | 570 | 4.24 | – | 5 | – | 4.35 | – | – | – | 6.09 | 0.19 | Activity [19]: Active
6 | > 250 | > 250 | 15.6 (≈ 41.7 µM) | > 250 | Cc1ccc(-c2cc(-c3ccccc3)c3cc(Br)ccc3n2)cc1 | – | – | 0 | 5.87 | 31.5 | – | 3.04 | 45 to 55 | 175 | 197 | 2.64 | 104 | – | – | 11.1 | 0 | Ratio [20]: 2; Activity [19]: Active
7 | 125 (≈ 347 µM) | > 250 | 31.2 (≈ 86.6 µM) | > 250 | Brc1ccc2nc(-c3ccccc3)cc(-c3ccccc3)c2c1 | 43.4 | 1 | 2.57 | 17.2 | 55.9 | 531 | 7.33 | 45 to 55 | 128 | > 250 | 10.1 | > 250 | 15 | 669 | 30.7 | 1.16 | Ratio [21]: 4; Activity [19]: < 10%; Ratio IC50 [15]: 5
